Laboratory results: ChEMBL document CHEMBL3877296, “Design, synthesis, and biological evaluation of novel alkylsulfanyl-1,2,4-triazoles as cis-restricted combretastatin A-4 analogues” (Eur J Med Chem, 2017)

Legend:
[1] = Cytotoxicity against human HepG2 cells assessed as growth inhibition after 48 hrs by MTT assay; format: functional, cell-based; settings: HepG2, 48 h
Summary of the method: (§1)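 Cells were kept in DMEM with 10% FBS and seeded at 5000 cells/well, then attached for 24 h at 37 °C. Compounds came from 20 mM DMSO stocks, serially diluted in medium, with 0.1% DMSO as vehicle control. After 48 h at 37 °C, MTT (5 mg/mL) was added for 4 h, formazan dissolved in DMSO and A570 read. IC50 was fitted from % inhibition versus control, mean of three independent experiments.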

[2] = Cytotoxicity against human PC3 cells assessed as growth inhibition after 48 hrs by MTT assay; format: functional, cell-based; settings: PC-3, 48 h; summary of the method: as §1
[3] = Cytotoxicity against human HT-29 cells assessed as growth inhibition after 48 hrs by MTT assay; format: functional, cell-based; settings: HT-29, 48 h; summary of the method: as §1
[4] = Cytotoxicity against human HCT116 cells assessed as growth inhibition after 48 hrs by MTT assay; format: functional, cell-based; settings: HCT-116, 48 h; summary of the method: as §1
Sus scrofa = species: Sus scrofa; test: Inhibition of porcine brain tubulin polymerization at 10 uM in presence of GTP by spectrophotometric method relative to control
Summary of the method: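 Tubulin was purified from pig brain microtubule protein by three temperature-driven assembly/disassembly cycles, then phosphocellulose chromatography. Polymerization ran in PEM buffer (100 mM PIPES, 1 mM MgCl2, 1 mM EGTA) with 1 mM GTP and 5% glycerol at 37 °C, followed by light scattering at 340 nm. Percent inhibition came from plateau absorbance, with a DMSO negative control and a CA-4 reference run the same day.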

Row | inhibition (Sus scrofa) [%] | Structure (SMILES) | IC50 [1] [µM] | IC50 [2] [µM] | IC50 [3] [µM] | IC50 [4] [µM]
1 | – | CCSc1nnc(-c2cc(OC)c(OC)c(OC)c2)n1-c1ccc(OC)cc1 | > 60 | 57.7 | > 60 | > 60
2 | – | COc1cc(-c2nnc(SCC(=O)C3CC3)n2-c2ccc(N(C)C)cc2)cc(OC)c1OC | > 60 | 45.9 | > 60 | > 60
3 | – | CCSc1nnc(-c2cc(OC)c(OC)c(OC)c2)n1-c1ccc(N(C)C)cc1 | > 60 | 46.2 | > 60 | > 60
4 | – | COc1ccc(-n2c(SC)nnc2-c2cc(OC)c(OC)c(OC)c2)cc1 | > 60 | > 60 | > 60 | > 60
5 | – | COc1ccc(-n2c(SCC(=O)c3ccccc3)nnc2-c2cc(OC)c(OC)c(OC)c2)cc1 | 16.2 | > 60 | > 60 | > 60
6 | 17 | COc1cc(-c2nnc(SCC(=O)Nc3ccc(Cl)cc3)n2-c2ccc(N(C)C)cc2)cc(OC)c1OC | > 60 | > 60 | > 60 | 39.3
7 | 21 | COc1cc(-c2nnc(SCc3ccc(C)cc3)n2-c2ccc(N(C)C)cc2)cc(OC)c1OC | > 60 | 37.3 | 27.4 | > 60
8 | – | CCOC(=O)CSc1nnc(-c2cc(OC)c(OC)c(OC)c2)n1-c1ccc(OC)cc1 | > 60 | > 60 | > 60 | > 60
9 | 38 | COc1ccc(C(=O)CSc2nnc(-c3cc(OC)c(OC)c(OC)c3)n2-c2ccc(N(C)C)cc2)cc1 | 18.8 | 22 | 64 | > 60
10 | 10 | COc1ccc(NC(=O)CSc2nnc(-c3cc(OC)c(OC)c(OC)c3)n2-c2ccc(OC)cc2)cc1 | > 60 | 25.8 | 45.2 | > 60
11 | – | COc1ccc(-n2c(SCc3ccc(F)cc3)nnc2-c2cc(OC)c(OC)c(OC)c2)cc1 | 35 | 35 | 50.7 | 38.7
12 | – | COc1cc(-c2nnc(SCC(=O)c3ccc(F)cc3)n2-c2ccc(N(C)C)cc2)cc(OC)c1OC | > 60 | 42.3 | 78 | 31.1
13 | – | COc1ccc(NC(=O)CSc2nnc(-c3cc(OC)c(OC)c(OC)c3)n2-c2ccc(N(C)C)cc2)cc1 | > 60 | 56.1 | 51.4 | > 60
14 | – | COc1cc(-c2nnc(SCc3ccc(F)cc3)n2-c2ccc(N(C)C)cc2)cc(OC)c1OC | 26.4 | 46.5 | 44.3 | > 60
15 | 30 | COc1ccc(C(=O)CSc2nnc(-c3cc(OC)c(OC)c(OC)c3)n2-c2ccc(OC)cc2)cc1 | 18.1 | > 60 | > 60 | > 60
16 | 26 | COc1cc(-c2nnc(SCC(=O)c3ccc4ccccc4c3)n2-c2ccc(N(C)C)cc2)cc(OC)c1OC | > 60 | 18.1 | > 60 | 54.5
17 | – | COc1cc(-c2nnc(SCc3ccccc3)n2-c2ccc(N(C)C)cc2)cc(OC)c1OC | > 60 | 55.8 | > 60 | 54
